Here are results for 10 molecules from article PMC9293711 (Acta Pharmaceutica Sinica. B, 2022).

For series [1], the target named is T1, P-gp (Homo sapiens, UniProt P08183). In words: biochemical. The settings on record: Table 2, steady-state affinity model (1:1), reference FC SMALPs-MCF-7.
Series [2] concerns MCF-7/ADR cells. The format is cell-based, human. The settings on record: after 24 h pre-incubation with non-toxic concentration of the compound. Put shortly:
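Adr-resistant MCF-7/ADR cells were kept in RPMI 1640 with 10% FBS and 1000 ng/mL Adr. Cells were seeded at 5 × 10^3/well and pre-treated 24 h with the test compound at its highest non-toxic level (95% viability by 24 h CCK8 over 1.25–80 μmol/L). Adr (0–100 μmol/L) was then added for 24 h.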

For series [3], the target named is T1, P-gp. The settings on record: for Rmax: analyte binding capacity from steady-state fit; for Kd: Table 2, steady-state affinity model (1:1), reference FC SMALPs-MCF-7.
Series [4] deals with T1, P-gp. The settings on record: SPR screening of 50 natural products, remarkable response values.
For series [5], the target named is T1, P-gp. In words: Rh123 bidirectional transport experiment in MDCK-MDR1 cell monolayer. The format is cell-based. The settings on record: MDCK-MDR1 cells, pre-incubation with the compound. In outline: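 MDCK cells transfected with MDR1 were grown in DMEM with 10% FBS, streptomycin and penicillin, then used as monolayers on Transwell plates. Rh123 served as the P-gp substrate. Apparent permeability was measured in both directions, apical→basolateral and basolateral→apical, with efflux rate (ER) derived from these, for treated versus control monolayers (mean ± SD, n = 3).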

Where two headings read alike, the source gives them in different places.

T1 sequence (P08183 whole entry): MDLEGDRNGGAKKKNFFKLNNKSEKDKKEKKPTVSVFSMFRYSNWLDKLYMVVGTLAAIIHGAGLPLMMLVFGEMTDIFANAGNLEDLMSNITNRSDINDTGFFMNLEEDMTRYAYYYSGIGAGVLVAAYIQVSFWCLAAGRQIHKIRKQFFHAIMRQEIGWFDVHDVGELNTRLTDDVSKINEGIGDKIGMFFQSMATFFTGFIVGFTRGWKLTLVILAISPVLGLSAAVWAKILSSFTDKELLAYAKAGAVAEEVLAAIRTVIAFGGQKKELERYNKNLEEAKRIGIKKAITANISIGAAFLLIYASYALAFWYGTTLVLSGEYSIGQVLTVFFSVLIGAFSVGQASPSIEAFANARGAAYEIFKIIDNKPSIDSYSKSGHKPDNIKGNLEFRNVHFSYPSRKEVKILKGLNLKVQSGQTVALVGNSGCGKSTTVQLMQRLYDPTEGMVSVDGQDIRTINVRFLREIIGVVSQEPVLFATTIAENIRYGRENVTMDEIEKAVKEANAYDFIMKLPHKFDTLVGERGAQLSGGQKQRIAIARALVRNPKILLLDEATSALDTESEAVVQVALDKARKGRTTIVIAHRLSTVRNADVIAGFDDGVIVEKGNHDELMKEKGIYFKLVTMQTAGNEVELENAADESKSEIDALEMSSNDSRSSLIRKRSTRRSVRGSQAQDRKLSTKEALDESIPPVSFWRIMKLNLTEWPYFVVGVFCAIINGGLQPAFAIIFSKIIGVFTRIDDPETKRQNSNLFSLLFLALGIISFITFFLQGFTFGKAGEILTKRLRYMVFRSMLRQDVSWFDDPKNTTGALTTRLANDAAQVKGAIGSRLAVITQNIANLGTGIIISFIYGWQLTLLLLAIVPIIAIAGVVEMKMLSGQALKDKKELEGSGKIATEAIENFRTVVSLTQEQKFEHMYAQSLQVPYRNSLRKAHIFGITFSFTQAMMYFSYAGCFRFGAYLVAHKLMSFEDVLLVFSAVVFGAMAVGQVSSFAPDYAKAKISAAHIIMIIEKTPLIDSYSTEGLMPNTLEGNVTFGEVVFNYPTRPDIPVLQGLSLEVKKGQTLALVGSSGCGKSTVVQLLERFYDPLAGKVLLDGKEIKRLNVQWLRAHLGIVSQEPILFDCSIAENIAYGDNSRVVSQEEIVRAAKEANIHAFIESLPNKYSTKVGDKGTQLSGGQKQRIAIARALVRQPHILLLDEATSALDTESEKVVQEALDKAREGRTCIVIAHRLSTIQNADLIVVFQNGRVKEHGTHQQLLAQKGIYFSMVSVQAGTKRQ

What is called Kd is the free concentration of one partner at which half of the binding sites on the other are occupied at equilibrium, for simple one-to-one binding. A low value points to a tighter complex. In series [1], `COc1cc(/C=C/C(=O)CC(=O)/C=C/c2ccc(O)c(OC)c2)ccc1O` [Curcumin] displayed a Kd of 152 µM. For the same molecule, the “Sensitivity of MCF-7/ADR cells to Adr” value in series [2] was “could not improve the sensitivity”. Moreover, in series [3], the Rmax came to 270.2 RU.

Regarding `COc1ccc2cc1Oc1ccc(cc1)C[C@H]1c3cc(c(OC)cc3CCN1C)Oc1c(O)c(OC)cc3c1[C@H](C2)N(C)CC3` [Fangchinoline], the “Screening outcome: target compound binding to P-gp” value (from here on “Screening outcome … to P-gp”) in series [4] was “could bind to P-gp”. Moreover, binding in series [1] was put at a Kd of 116 µM. Further, the “Sensitivity of MCF-7/ADR cells to Adr” value in series [2] is on record as “significantly increased”. Also, the Rmax in series [3] is 24.92 RU.

For the molecule `COc1ccc(-c2oc3c(CC=C(C)C)c(O)cc(O)c3c(=O)c2O)cc1` [Icaritin], the “Screening outcome … to P-gp” value in series [4] is recorded as “could bind to P-gp”. Further, in series [3], the Kd is 2.55 µM and the Rmax was 13.86 RU.

In the case of `O=C(/C=C/c1ccc(O)cc1)c1ccc(O)cc1O` [Isoliquiritigenin], the Kd in series [1] is 255 µM. Besides, the “Sensitivity of MCF-7/ADR cells to Adr” value in series [2] is on record as “could not improve the sensitivity”. Also, the Rmax in series [3] was determined as 114 RU.

For the molecule `O=c1cc(-c2ccc(O)c(O)c2)oc2cc(O)cc(O)c12` [Luteolin], the “Screening outcome … to P-gp” value in series [4] is “could bind to P-gp”. This molecule displayed a Kd in series [1] of 51.7 µM. Besides, in series [3], the Rmax is given as 47.21 RU.

In the case of `COc1cccc(O)c1-c1cc(=O)c2c(O)c(OC)c(OC)c(OC)c2o1` [Neobaicalein], the “Screening outcome … to P-gp” value in series [4] is given as “could bind to P-gp”. Also, in series [5], the “Effect on ER of Rh123 / P-gp function (in words)” value is recorded as “significantly reduce the ER of Rh123”. Also, the “Sensitivity of MCF-7/ADR cells to Adr” value in series [2] was “significantly increased”. Further, in series [3], the Kd came out at 127 µM and the Rmax worked out at 89.01 RU.

On to `C/C=C(/C)C(=O)O[C@H]1[C@@H](OC(C)=O)c2c(ccc3ccc(=O)oc23)OC1(C)C` [Praeruptorin A], for which the “Screening outcome … to P-gp” value in series [4] is given as “could bind to P-gp”. In series [3], this molecule registered a Kd of 7.17 µM and an Rmax of 2.618 RU.

Take `C/C=C(/C)C(=O)O[C@H]1c2c(ccc3ccc(=O)oc23)OC(C)(C)[C@H]1OC(=O)/C(C)=C\C` [Praeruptorin B]: the “Screening outcome … to P-gp” value in series [4] is on record as “could bind to P-gp”. Besides, in series [5], the “Effect on ER of Rh123 / P-gp function (in words)” value is “significantly reduce the ER of Rh123”. Besides, the “Sensitivity of MCF-7/ADR cells to Adr” value in series [2] is given as “significantly increased”. Besides, in series [3], the affinity, expressed as Kd, was 0.542 µM and the Rmax is reported as 3.498 RU.

In the case of `COc1ccc2cc1Oc1ccc(cc1)C[C@H]1c3cc(c(OC)cc3CCN1C)Oc1c(OC)c(OC)cc3c1[C@H](C2)N(C)CC3` [Tetrandrine], the “Screening outcome … to P-gp” value in series [4] is on record as “could bind to P-gp”. Further, in series [1], the Kd was determined as 221 µM. The “Sensitivity of MCF-7/ADR cells to Adr” value in series [2] is on record as “significantly increased”. The molecule also had an Rmax in series [3] of 11.24 RU.

`C/C=C/C[C@@H](C)C(=O)[C@H]1C(=O)N[C@@H](C(C)C)C(=O)N(C)CC(=O)N(C)[C@@H](CC(C)C)C(=O)N[C@@H](C(C)C)C(=O)N(C)[C@@H](CC(C)C)C(=O)N[C@@H](C)C(=O)N[C@H](C)C(=O)N(C)[C@@H](CC(C)C)C(=O)N(C)[C@@H](CC(C)C)C(=O)N(C)[C@@H](C(C)C)C(=O)N1C` [Valspodar, valspodar, reference compound]: the “Sensitivity of MCF-7/ADR cells to Adr” value in series [2] is recorded as “significantly increased”.
